# Hits are enriched below; roughly 2.3% of the tested compounds scored in any of these assays.
# PRMT1 FP inh – PRMT1 methyltransferase inhibitors, primary screen, biochemical, fluorescence polarization. inhibition, % at 2.79 µM. hit rate 1.3% among 370,000. recombinant PRMT1, activity-based probe fluorescence polarization;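 active = inhibition above about 21% made by adding two undisclosed values, limit read from the data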
# Fam108B inh – mouse Fam108B serine hydrolase inhibitors, primary screen, counter-screen for RBBP9 inhibitor project, biochemical, fluorescence polarization; recombinant Fam108B, FP-Rh probe fluorescence polarization; inhibition, % at 9.51 µM; hit rate 0.33% among 300,000; AID 1947, 2009;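 active = inhibition above the screen mean inhibition plus 3 SD, computed separately per campaign, cut at about 18% in these data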;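 note: inhibitors lower polarization as less probe binds the enzyme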
# GSTO1 inh – inhibitors of recombinant GSTO1, primary screen, counter-screen for RBBP9 inhibitor project, biochemical, fluorescence polarization; activity-based probe fluorescence polarization; inhibition, % at 5.96 µM; Glutathione S-transferase omega-1 (Homo sapiens), P78417; AID 1974, 2009; hit rate 1.1% among 300,000;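 active = inhibition above the campaign mean inhibition plus 3 SD, cut at about 35% in these data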
# RBBP9 inh – human RBBP9 inhibitors, primary screen, biochemical, fluorescence polarization, FP-Rh probe, HTS; recombinant RBBP9; inhibition, % at 7.94 µM; hit rate 0.2% among 220,000; AID 1515, 2009;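 active = inhibition above the campaign mean of all tested compounds plus 3 SD, cut at about 14% in these data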
#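 System: RBBP9 protein / Quantity: 2.5 µM RBBP9 dispensing solution, before mixing / Also added: Serine-hydrolase probe FP-Rh, 375 nM pre-mixing / Dosing: 7.94 µM single dose, 0.794% DMSO / Timing: enzyme-compound preincubation 30 min, then probe labeling 45 min, 25 °C / Signal: FP readout at 525/598 nm / Controls: DMSO-treated enzyme wells and wells lacking RBBP9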
# PAD4 FP inh – human PAD4 inhibitors, primary screen, biochemical, fluorescence polarization, 1536-well format. Protein-arginine deiminase type-4 (Homo sapiens), Q9UM07. recombinant PAD4, RCA probe fluorescence polarization. inhibition, % at 6.36 µM. hit rate 0.41% among 330,000;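 active = percent inhibition above a cutoff equal to the mean of all tested compounds plus 3 SD, cut at about 15% in these data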
# Target sequence (Q9UM07 whole entry, looked up): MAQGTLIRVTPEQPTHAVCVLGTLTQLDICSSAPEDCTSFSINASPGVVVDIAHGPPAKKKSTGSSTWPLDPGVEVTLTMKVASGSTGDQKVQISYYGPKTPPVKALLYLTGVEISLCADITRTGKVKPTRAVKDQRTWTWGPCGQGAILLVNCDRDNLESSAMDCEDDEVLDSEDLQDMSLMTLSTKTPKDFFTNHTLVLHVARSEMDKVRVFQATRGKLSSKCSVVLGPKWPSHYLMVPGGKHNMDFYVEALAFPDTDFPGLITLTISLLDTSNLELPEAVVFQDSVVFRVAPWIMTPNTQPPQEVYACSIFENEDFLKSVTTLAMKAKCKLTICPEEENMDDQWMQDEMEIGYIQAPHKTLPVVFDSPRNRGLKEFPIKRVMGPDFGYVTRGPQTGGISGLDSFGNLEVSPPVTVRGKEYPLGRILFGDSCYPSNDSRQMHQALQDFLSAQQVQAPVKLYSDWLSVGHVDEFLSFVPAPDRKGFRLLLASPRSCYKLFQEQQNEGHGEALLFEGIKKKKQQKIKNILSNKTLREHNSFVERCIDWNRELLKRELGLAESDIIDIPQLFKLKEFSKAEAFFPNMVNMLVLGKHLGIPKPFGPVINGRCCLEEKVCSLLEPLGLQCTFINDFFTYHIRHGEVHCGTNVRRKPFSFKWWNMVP
# PME-1 inh – PME-1 inhibitors via competitive probe labeling, primary screen, biochemical, fluorescence polarization, FP-Rh probe, HTS. Protein phosphatase methylesterase 1 (Homo sapiens), Q9Y570. recombinant PME-1. inhibition, % at 5.9 µM. hit rate 0.53% among 320,000. AID 2130, 2009;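 active = inhibition above the campaign mean of all compounds plus 3 SD, cut at about 26% in these data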;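 note: competitive labeling of PME-1 active site by serine hydrolase directed probe; inhibitors block probe labeling so polarization falls and inhibition rises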
# PRMT1 confirm – PRMT1 methyltransferase inhibitors, confirmation, biochemical, fluorescence polarization, triplicate; shares compounds with PRMT1 FP inh; recombinant His-PRMT1, activity-based probe fluorescence polarization; inhibition, % at 2.79 µM; hit rate 42% among 3,300; AID 687036, 2013;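 active = mean inhibition across replicates above the hit cutoff derived for the earlier primary screen, cut at about 22% in these data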
# A number is an active result; - = inactive; . = not tested or not shown.
SMILES,PRMT1 FP inh,Fam108B inh,GSTO1 inh,RBBP9 inh,PAD4 FP inh,PME-1 inh,PRMT1 confirm
C=CCNC(=S)Nc1ccc(F)cc1F,-,-,-,-,-,-,.
c1ccc(OCc2nnc3sc(-c4cccs4)nn23)cc1,-,-,-,-,-,-,.
Cc1ccccc1-c1nn[nH]n1,-,-,-,-,-,-,.
O=[N+]([O-])c1ncccc1OCc1ccc(-c2ccccc2)cc1,-,-,-,.,-,-,.
CCOC(=O)C1=C(C)N=c2sc(=Cc3cc(Cl)c(OCC(=O)O)c(OC)c3)c(=O)n2C1c1ccccc1Cl (stereo not drawn),-,.,.,.,.,.,.
Cc1cc(C)n(CCc2nc(-c3ccco3)cs2)n1,40.1,-,-,-,-,-,57.3
COc1ccc(C(=O)NC(C)CCc2ccccc2)cc1 (stereo not drawn),-,-,-,.,-,-,.
Cc1ccc(C)c(Cn2c(=O)n(CCCC(=O)NCc3ccco3)c(=O)c3ccccc32)c1,102,-,-,-,-,-,-
COC(=O)[C@@]1(Cc2ccccc2)[C@H]2C(=O)N(C)C(=O)[C@H]2[C@H]2CN=C(SCC(=O)c3ccccc3)N21,45,.,.,.,-,.,33
Fc1ccccc1-c1[nH]ncc1-c1nnnn1-c1ccccc1,-,-,-,-,-,-,.
Cc1cc(C)n2nc(C(=O)N/N=C/c3ccco3)nc2n1,-,-,-,-,-,-,.
CCOc1ccc(-n2ccnc(SCC(=O)Nc3cccc(OC)c3)c2=O)cc1,39,-,-,.,-,-,42
O=[N+]([O-])c1ccc(NN=C(c2ccccc2)c2ccccc2)nc1,-,.,.,.,.,.,.
Clc1ccc(-c2nc3nc4ccccc4nc3n2Cc2ccco2)cc1,27.4,-,-,-,-,-,-
Cc1cccc(NC(=O)CN2C(=O)NC(Cc3ccccc3)C2=O)c1 (stereo not drawn),-,-,-,-,-,-,.
CCOc1ccc(CNc2nc3ccccc3n2CCN2CCOCC2)cc1,-,-,-,-,-,-,.
Clc1nssc1=Nc1nncs1,97.4,.,.,.,-,-,91.5
COC(=O)c1ccc2c(=O)n(CCN3CCOCC3)c(SCC(=O)Nc3ccccc3Cl)nc2c1,26.5,-,-,.,-,-,47.7
COc1ccc(-c2csc(=NCCO)n2-c2ccccc2)cc1,64,.,.,.,.,.,-
C#CCn1c(=NC(=O)CSC(C)=O)sc2cc(F)ccc21,.,-,-,-,-,-,.
Cc1nn(C)cc1/C=N/NC(=S)Nc1ccccc1,39,-,-,-,-,-,-
Cc1ccc(-c2nc3nc4ccccc4nc3n2Cc2ccco2)cc1,-,-,-,-,-,-,.
N#C/C(=C\c1ccc(O)c(O)c1)C(=O)c1ccc(O)c(O)c1,35,-,-,.,-,-,-
O=C1C(N2CCOCC2)=Cc2cccc3cccc1c23,101.1,.,.,.,.,.,77.3
c1coc(-c2cc3nc(NC4CCCCC4)ccn3n2)c1,29,.,.,.,.,.,-
SMILES,PRMT1 FP inh,Fam108B inh,GSTO1 inh,RBBP9 inh,PAD4 FP inh,PME-1 inh,PRMT1 confirm
O=S(=O)(c1cccc(-c2n[nH]c(=S)n2-c2ccc(OC(F)(F)F)cc2)c1)N1CCOCC1,27.1,.,.,.,-,.,-
Cc1nnc2n(c1=O)N=C(c1ccc(Cl)cc1)CS2,55.7,-,-,-,-,-,57.1
Cc1cc(-c2onc(C)c2C(=O)Oc2ccc(Cl)cc2)no1,-,-,-,-,-,-,.
COc1ccc(C2(C(=O)N3CCOCC3)CCOCC2)cc1OC,-,-,-,-,-,-,.
CC(=O)Nc1ccc(NC(=O)CCc2c(C)noc2C)cc1,-,.,.,.,.,.,.
Nc1nn2c(C(F)(F)F)cc(=O)[nH]c2c1N=Nc1cccc(F)c1,.,-,-,-,-,-,.
Cc1occc1-c1nnc(SCC(=O)Nc2ccc(F)cc2)n1Cc1ccccc1,-,-,-,-,-,-,.
NC(=O)c1sc2nc(N3CCOCC3)c3c(c2c1N)CCCC3,26,-,-,-,-,-,-
Cc1ccccc1CCNC(=O)CCn1nc(C)c2c(C)n(-c3ccccc3)nc2c1=O,-,-,-,.,-,-,.
S=c1[nH]nc(COc2ccccc2)n1/N=C/C=C/c1ccco1,32.9,-,-,-,-,-,-
O=C(O)CN1C(=O)C2C3C=CC(C2C1=O)C1C(=O)N(CC(=O)O)C(=O)C31 (stereo not drawn),-,-,-,.,-,-,.
Clc1nssc1=Nc1ccc(Br)cc1,71.7,.,.,-,.,.,93.0
COc1ccc2c(c1)CC/C(=C\c1ccc(C)o1)C2=O,38.5,-,-,-,-,-,-
CC(C)c1ccc(CNc2ccc([N+](=O)[O-])cn2)cc1,-,-,-,-,-,-,.
Cc1ccc(-c2cc(C(=O)Nc3cccnc3)c3ccccc3n2)o1,45.9,-,-,-,-,-,-
Cc1ccccc1-c1nnnn1C1CCS(=O)(=O)C1 (stereo not drawn),-,-,-,-,-,-,.
O=C(O)CSc1cc(NS(=O)(=O)c2cccc([N+](=O)[O-])c2)c2ccccc2c1O,62.5,.,.,-,.,.,94.7
Cc1nnc(SCC2=C(C(=O)O)N3C(=O)C(NC(=O)c4cc(F)c(F)cc4Cl)C3SC2)s1 (stereo not drawn),33.9,-,-,-,-,-,-
CCOc1ccc(/C=C/C2=Cc3c(sc(NC(=O)CSc4n[nH]c(N)n4)c3C#N)C(C)(C)C2)cc1,33,-,-,-,-,-,-
Cc1c(Cl)cccc1NC(CC(=O)c1ccccc1)C(=O)OCC(=O)c1cccs1 (stereo not drawn),62.9,-,-,-,-,-,-
COC(=O)c1ccc(-c2ccco2)n1Cc1nc(-c2ccc(OC)c(OC)c2)oc1C,29.5,-,-,-,-,-,-
O=C(CSC1=Nc2ccccc2C2CC=NN12)Nc1ccc(F)cc1Cl (stereo not drawn),32.3,-,-,-,-,-,43.1
CCC(CO)Oc1cc(NCc2ccccc2)c2ncn(C(C)C)c2c1 (stereo not drawn),-,.,.,.,-,.,.
CC(C)Cn1c(SCC(=O)NCCCN2CCCC2=O)nc2ccccc21,-,-,-,.,-,-,.
COc1ccc(NC(=O)c2cc(C3CCCCN3C(=O)c3cc(F)ccc3C)on2)c(C)c1 (stereo not drawn),-,.,.,.,.,.,.
COc1ccc(C2=C(Nc3ccc(C)cc3)c3ccccc3C2=O)cc1,-,-,-,-,-,-,.
COc1cccc(NS(=O)(=O)c2ccc3[nH]cc(C(=O)NCCC(C)C)c(=O)c3c2)c1,-,-,-,-,-,-,.

# Assay outcomes deposited in PubChem BioAssay by The Scripps Research Institute Molecular Screening Center.
